The values below come from publication PMC10793424 (bioRxiv, 2024).

The conditions of data set [1]: plasma, 3 mg/kg subcutaneous, CD-1 mice.
The conditions of data set [2]: for duration of significantly lowered serum calcium / lowest level of serum calcium: 3 mg/kg subcutaneous; for lowest level of serum calcium: from 2.2 mM.
A further data set concerns serum PTH. The experiment in a line: Serum PTH after subcutaneous injection. The data set is classed as in vivo, C57/B6 mice. The following applies: WT B6 mice. A digest of the protocol: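 Wild-type B6 mice given subcutaneous injections. Serum PTH was followed over 8 h after 1 mg/kg or 10 mg/kg. Dose comparison used serum PTH sampled 30 min after injection at several doses. n = 10 mice per dose, n = 5 at 10 mg/kg. Reference compound doses were corrected for molecular weight to match molar amounts. Unpaired Student's t-test.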

For data set [3], the system named is PTH secretion from parathyroid glands. The experiment in a line: Ex vivo parathyroid gland culture: PTH secretion and Ca2+ set-point. The data set is classed as cell-based, mouse. The essentials: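 Glands from 4-week-old wild-type C57/B6 mice, incubated sequentially with rising test compound (0.01 nM–50 µM) at 0.75 mM [Ca2+]e for dose-response. For set-point, 50 or 500 nM compound under rising [Ca2+]e. PTH secretion rate per gland per hour was normalized between vehicle basal rate (0.5 mM) and rate at 3.0 mM. Set-point is the [Ca2+]e suppressing 50% of Ca-suppressible secretion. n = 8 gland groups, mean ± SEM.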

A short description of the next data set: in vivo. To be noted: male, CD-1, mouse, sc, 3 mg/kg.
The mark [4] stands for this setting: 1 mg/kg (3.1 µmol/kg, equimolar) subcutaneous.

Read-outs that look alike come from different tables or passages of the source.

A word on the Cmax: it is the peak of the concentration-time curve. For the molecule `C[C@@H](NCCCc1cccc(C(F)(F)F)c1)c1cccc2ccccc12` [cinacalcet], the Cmax in data set [1] was determined as 150 nM; in the data set “in vivo” it was 58.9 ng/mL. Besides, the “time of Cmax” value in data set [1] was 15 min. For the same molecule, the “duration of significantly lowered serum calcium” value in data set [2] is “more than 8 hrs”. Moreover, in data set [2], the “lowest level of serum calcium” value stood at 1.7 mM. Further, the “suppression of PTH secretion (serum PTH)” value is “less effective” in the data set with serum PTH (setting [4]) and “fully suppress” in the data set on serum PTH (10 mg/kg (31 µmole/kg) subcutaneous). Besides, the “calcium set point for PTH secretion” value is given as 1.23 mM in data set [3] (PAM at 50 nM, vehicle 1.47 mM) and ~ 0.94 mM in data set [3] (PAM at 500 nM, vehicle 1.5 mM).
As a reminder, the IC50 is the concentration that gives 50% inhibition. Turning to `C[C@@H](N[C@H]1CCN(c2ccc(CC(=O)O)cc2)C1)c1cccc2ccccc12` [evocalcet], the “time of Cmax” value in data set [1] is reported as 60 min. The hypocalcemic action result in data set [2] (3.1 µmol/kg (~1 mg/kg) subcutaneous) was “particularly robust”. In data set [2], the “duration of significantly lowered serum calcium” value is reported as “more than 8 hrs” and the “lowest level of serum calcium” value turned out to be 1.6 mM. In addition, the “suppression of PTH secretion (serum PTH)” value with serum PTH (setting [4]) is “fully suppress”. Besides, the IC50 in data set [3] (Mus musculus, read-out: IC50 in suppressing PTH secretion) was 998 nM. In data set [3] (PAM at 50 nM, vehicle 1.47 mM), the “calcium set point for PTH secretion” value worked out at 1 mM. In addition, in data set [3] (PAM at 500 nM, vehicle 1.5 mM), the “calcium set point for PTH secretion” value worked out at 0.76 mM.
